In assay [1] the target is Kappa-type opioid receptor (Homo sapiens, UniProt P41145). The experiment in a line: biochemical. It is filed as cell-based, HEK293.
Assay [2] has as its target Delta-type opioid receptor (Homo sapiens, UniProt P41143). The experiment in a line: Inhibition of [3H]naltrindole binding to human Opioid receptor delta 1 in CHO cells. The format is cell-based. The procedure, abridged:
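Membranes from CHO cells expressing human delta opioid receptor (homogenized in 50 mM Tris HCl pH 7.4, 1 mM EGTA; stored frozen at 0.8 mg/mL) incubated with 0.5 nM [3H]naltrindole, 90 min at 37 °C. Nonspecific binding defined with unlabelled naltrindole. Filtration, scintillation counting; mean of at least three independent assays.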

For a further assay, the target named is Mu-type opioid receptor (Rattus norvegicus, UniProt P33535). The experiment in a line: Inhibition of [3H]DAMGO binding to rat Opioid receptor mu 1. The procedure, abridged:
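Rat brain crude membranes (homogenized in 50 mM Tris HCl pH 7.4, kept on ice) incubated with 1.5 nM [3H]DAMGO for 90 min at 22 °C. Nonspecific binding defined with naltrexone. Terminated by rapid filtration, bound radioactivity counted by scintillation. Mean of at least three independent assays.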

Sequence of Delta-type opioid receptor (P41143 whole entry): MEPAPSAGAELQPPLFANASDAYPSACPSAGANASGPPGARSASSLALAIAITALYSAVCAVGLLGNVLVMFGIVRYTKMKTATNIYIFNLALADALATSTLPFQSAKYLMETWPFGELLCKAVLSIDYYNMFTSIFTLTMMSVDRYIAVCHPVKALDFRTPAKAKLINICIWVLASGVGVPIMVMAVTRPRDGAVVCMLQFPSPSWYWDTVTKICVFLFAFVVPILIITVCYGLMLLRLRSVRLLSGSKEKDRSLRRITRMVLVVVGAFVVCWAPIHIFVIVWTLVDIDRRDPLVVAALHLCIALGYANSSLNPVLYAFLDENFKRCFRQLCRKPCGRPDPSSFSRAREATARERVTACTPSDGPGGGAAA
Sequence of Mu-type opioid receptor (P33535 whole entry): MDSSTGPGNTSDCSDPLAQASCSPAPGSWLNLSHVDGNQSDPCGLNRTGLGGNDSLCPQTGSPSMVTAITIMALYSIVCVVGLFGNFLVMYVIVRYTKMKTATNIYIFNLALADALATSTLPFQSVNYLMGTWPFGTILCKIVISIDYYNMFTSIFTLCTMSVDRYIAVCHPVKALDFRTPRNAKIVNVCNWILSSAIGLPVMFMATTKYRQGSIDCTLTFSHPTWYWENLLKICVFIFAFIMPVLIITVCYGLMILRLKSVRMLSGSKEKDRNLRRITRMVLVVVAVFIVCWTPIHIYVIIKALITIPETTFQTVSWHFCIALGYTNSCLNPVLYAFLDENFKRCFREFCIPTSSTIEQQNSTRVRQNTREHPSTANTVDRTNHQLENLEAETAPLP
Sequence of Kappa-type opioid receptor (P41145 whole entry): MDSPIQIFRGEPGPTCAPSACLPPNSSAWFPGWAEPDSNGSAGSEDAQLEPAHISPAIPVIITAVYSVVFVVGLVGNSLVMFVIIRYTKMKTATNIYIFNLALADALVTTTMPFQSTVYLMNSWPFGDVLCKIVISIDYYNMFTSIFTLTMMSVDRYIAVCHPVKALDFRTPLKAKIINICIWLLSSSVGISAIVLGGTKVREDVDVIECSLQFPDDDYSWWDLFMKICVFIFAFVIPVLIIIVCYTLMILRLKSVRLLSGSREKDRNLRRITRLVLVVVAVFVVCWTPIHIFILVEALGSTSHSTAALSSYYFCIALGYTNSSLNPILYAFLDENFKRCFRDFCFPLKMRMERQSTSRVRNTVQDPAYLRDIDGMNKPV

Turning to `CNC(c1ccccc1)C(C)(C)C(=O)NCCc1ccccc1` (stereo not drawn), the Ki in assay [1] is 49 nM; in assay [2] it was over 10000 nM; at Mu-type opioid receptor, 13 nM.
For `CNC(c1ccccc1)C(C)(C)C(=O)NCc1ccccc1` (stereo not drawn), in that order: 467 nM, over 10000 nM and 95 nM.
For `CN(CC1CC1)C(c1cccc(O)c1)C(C)(C)C(=O)NCCc1ccccc1` (stereo not drawn), in that order: 2.9 nM, 710 nM and 28 nM.
For `CNC(c1cccc(O)c1)C(C)(C)C(=O)NCc1ccccc1` (stereo not drawn), the results for the Ki (in assay [1]; in assay [2]; at Mu-type opioid receptor) were 5 nM, over 10000 nM and 8.7 nM, respectively.
For `CCCCN(C)C(c1cccc(O)c1)C(C)(C)C(=O)NCCc1ccccc1` (stereo not drawn), in that order: 75 nM, over 10000 nM and 26 nM.
Turning to `CNC(c1cccc(O)c1)C(C)(C)C(=O)NCC1CCCCC1` (stereo not drawn), the Ki in assay [1] came out at 5.7 nM; in assay [2] it was 881 nM; at Mu-type opioid receptor, 4.4 nM.
For `CNC(c1ccccc1)C(C)(C)C(=O)NCC1CCCCC1` (stereo not drawn), in that order: 1.2 nM, over 10000 nM and 85 nM.
For `CNC(c1cccc(O)c1)C(C)(C)C(=O)NCc1cccc2ccccc12` (stereo not drawn), in that order: 1.3 nM, 163 nM and 1.4 nM.
For `CNC(c1cccc(O)c1)C(C)(C)C(=O)NCCCc1ccccc1` (stereo not drawn), in that order: 3.6 nM, over 10000 nM and 12 nM.
For the compound `CNC(c1cccc(O)c1)C(C)(C)C(=O)NCC1CC1` (stereo not drawn), the inhibitory constant (Ki) in assay [1] is 75 nM; in assay [2], 781 nM; at Mu-type opioid receptor, 364 nM.
As to `CNC(c1cccc(O)c1)C(C)(C)C(=O)NCCc1ccccc1` (stereo not drawn), the Ki in assay [1] came out at 6.3 nM; in assay [2], 176 nM; at Mu-type opioid receptor it was 1.4 nM.

One may read the Ki as the equilibrium dissociation constant of an inhibitor or competing ligand from its target. Low values mean a stronger hold on the target, high ones a looser hold on the target.

Source of the values: ChEMBL document CHEMBL1133419, “Design, synthesis and biological evaluation of 3-amino-3-phenylpropionamide derivatives as novel mu opioid receptor ligands” (Bioorg Med Chem Lett, 2000).
